Results on 1 compound are retold here after ChEMBL document CHEMBL4265908, “Structure-activity and structure-property relationships of novel Nrf2 activators with a 1,2,4-oxadiazole core and their therapeutic effects on acetaminophen (APAP)-induced acute liver injury” (Eur J Med Chem, 2018).

Activity calls are given as the source filed them. No cut-off for these calls is given here.

Series [1] deals with HepG2. The series can be described thus: Cytotoxicity against human HepG2 cells at 80 uM after 24 hrs by MTT assay. Particulars: hepg2, 24 h. It is filed as cell-based.
Series [2] deals with L02. The series can be described thus: Hepatoprotective activity against APAP-induced cell injury in human LO2 cells cotreated with Nrf2 siRNA assessed as cell viability at 20 uM pretreated for 24 hrs followed by APAP treatment measured after 24 hrs by MTT assay. The format is functional. The conditions noted are these: read-out: Activity. A digest of the protocol:
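LO2 cells plated for 12 h and pretreated for 24 h with 5, 10 or 20 μM compound. One arm was first transfected with 50 nM Nrf2 siRNA before receiving 20 μM compound. Medium then replaced with medium containing 8 mM APAP for 24 h. Viability by MTT at A570. Mean ± SD of three experiments.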

The subject of series [3] is Mus musculus. The series can be described thus: Hepatoprotective activity against APAP-induced liver injury in C57BL/6 mouse assessed as reduction in serum AST levels administered ip for 7 consecutive days followed by APAP challenge 1 hr post last compound dose and measured after 24 hrs. It is filed as functional, organism-based. A digest of the protocol: (§1)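 Female C57BL/6 mice (20–25 g, n = 10/group) received 10, 50 or 100 mg/kg/day ip in saline for 7 days. One hour after the last dose they received APAP 300 mg/kg in saline. Killed 24 h later. Serum ALT/AST by kit. Liver homogenates (pH 7.0 phosphate) used for GSH (A420, μmol/g protein), GST (A412, U/mg protein) and SOD. Liver also analyzed by western blot (β-actin normalized), qRT-PCR (GAPDH normalized) and H&E.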

In series [4] the test system is Mus musculus. The series can be described thus: In vivo activation of Nrf2 in APAP-induced liver injury in C57BL/6 mouse assessed as increase in HO-1 protein expression level at 10 to 100 mg/kg, ip administered for 7 consecutive days followed by APAP challenge 1 hr post last compound dose and measured after 24 hrs by Western blot analysis. It is filed as functional, organism-based. The method in brief: as §1

With `Cc1ccc(-c2noc(-c3ccc(F)c(F)c3)n2)cn1`, the Activity entry is “Non-Toxic” in series [1] and “Dose-dependent effect” in series [3]. For the same compound, the viability at 20 µM in series [2] was found to be 50%. Also, in series [4], the result was Active.
